# Data taken from ChEMBL document CHEMBL4196167, “Ansamycins with Antiproliferative and Antineuroinflammatory Activity from Moss-Soil-Derived Streptomyces cacaoi subsp. asoensis H2S5” (J Nat Prod, 2018).
# pIC50: −log10 of the molar value. Calls of active or inactive are those of the source. No cut-off for these calls is given here.
# What was measured:
# PC-3 = experiment: Cytotoxicity against human PC3 cells after 72 hrs by sulforhodamine B assay; format: functional, cell-based; conditions: PC-3, 72 h
# In short: (§1)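 SRB assay. Exponentially growing cells at 2.5 × 10^4 cells/mL attached, then given fresh medium with a range of concentrations for 72 h at 37 °C; four replicate wells; 0.1% DMSO negative control, doxorubicin reference. Fixed in cold 10% TCA 1 h at 4 °C, stained with 0.4% SRB, dye dissolved in 10 mM Tris, A560; viability relative to control; IC50 from dose–response curves.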
# BV-2 = experiment: Inhibition of LPS-induced nitric oxide production in mouse BV2 cells after 24 hrs by Griess assay; format: functional, cell-based; conditions: BV-2, 24 h
# In short: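 BV-2 murine microglia in DMEM with 10% heat-inactivated FBS, seeded at 2 × 10^4/well and grown 24 h. Given compound at five concentrations with 1 μg/mL LPS (E. coli 0111:B4) for 24 h; quercetin reference. Supernatant nitrite measured by Griess reagents I and II at A540 against a sodium nitrite standard curve; IC50 as concentration halving NO.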
# [1] = Cytotoxicity against LPS-induced mouse BV2 cells assessed as cell viability after 24 hrs by MTT assay; format: cell-based, BV-2; set-up: concentration or dose not given beside the values; conditions: read-out: Activity
# In short: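 BV-2 cells seeded at 2 × 10^3 per 100 μL and grown 24 h, then given compound at various concentrations plus LPS for 24 h; DMSO alone as negative control. MTT (5 mg/mL stock, 10 μL) added for 4 h at 37 °C, lysed overnight in SDS/[…]/HCl buffer, absorbance 570 nm.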
# HepG2 [2] = experiment: Cytotoxicity against human HepG2 cells after 72 hrs by sulforhodamine B assay; format: functional, cell-based; conditions: HepG2, 72 h; in short: as §1
# HepG2 [3] = experiment: Induction of apoptosis in human HepG2 cells assessed as early apoptotic cells at 0.5 uM after 48 hrs by annexin-V-FITC/propidium iodide staining based flow cytometry (reference value: 0.33%); format: functional
# HepG2 [4] = experiment: Induction of apoptosis in human HepG2 cells assessed as late apoptotic cells at 5 uM after 48 hrs by annexin-V-FITC/propidium iodide staining based flow cytometry (reference value: 0.51%); format: functional
# HepG2 [5] = experiment: Induction of apoptosis in human HepG2 cells assessed as necrotic cells at 0.5 uM after 48 hrs by annexin-V-FITC/propidium iodide staining based flow cytometry (reference value: 1.82%); format: functional
# HepG2 [6] = experiment: Cell cycle arrest in human HepG2 cells assessed as accumulation at S-phase at 0.5 uM after 24 hrs by propidium iodide staining based flow cytometry (reference value: 25.5%); format: functional
# In short: (§2)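 HepG2 cells exposed 24 h to 0.5, 1.0 or 5.0 μM, with DMSO control; washed in cold PBS, fixed in ice-cold 95% ethanol at 4 °C for at least 2 h, then PI-stained 30 min at 37 °C. Cell-cycle phases read by flow cytometry on 10 000 cells per sample; three independent experiments.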
# HepG2 [7] = experiment: Induction of apoptosis in human HepG2 cells assessed as chromatin condensation at 5 to 10 uM after 48 hrs by Hoechst 33342 staining based fluorescence microscopic analysis; format: functional, cell-based
# In short: (§3)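 1 × 10^6 HepG2 cells on coverslips treated 48 h at 1.0, 5.0 or 10 μM; DMSO control. Fixed 30 min in 4% paraformaldehyde, Hoechst 33342 stained 10 min at room temperature in the dark, PBS-washed, nuclear morphology viewed by fluorescence microscopy.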
# HepG2 [8] = experiment: Cell cycle arrest in human HepG2 cells assessed as accumulation at G2-phase at 0.5 uM after 24 hrs by propidium iodide staining based flow cytometry (reference value: 9.61%); format: functional; in short: as §2
# HepG2 [9] = experiment: Cell cycle arrest in human HepG2 cells assessed as accumulation at S-phase at 1 uM after 24 hrs by propidium iodide staining based flow cytometry (reference value: 25.5%); format: functional; in short: as §2
# HepG2 [10] = experiment: Induction of apoptosis in human HepG2 cells assessed as early apoptotic cells at 1 uM after 48 hrs by annexin-V-FITC/propidium iodide staining based flow cytometry (reference value: 0.33%); format: functional
# HepG2 [11] = experiment: Induction of apoptosis in human HepG2 cells assessed as late apoptotic cells at 1 uM after 48 hrs by annexin-V-FITC/propidium iodide staining based flow cytometry (reference value: 0.51%); format: functional
# HepG2 [12] = experiment: Induction of apoptosis in human HepG2 cells assessed as early apoptotic cells at 5 uM after 48 hrs by annexin-V-FITC/propidium iodide staining based flow cytometry (reference value: 0.33%); format: functional
# HepG2 [13] = experiment: Induction of apoptosis in human HepG2 cells assessed as late apoptotic cells at 0.5 uM after 48 hrs by annexin-V-FITC/propidium iodide staining based flow cytometry (reference value: 0.51%); format: functional
# HepG2 [14] = experiment: Induction of apoptosis in human HepG2 cells assessed as cell shrinkage at 5 to 10 uM after 48 hrs by Hoechst 33342 staining based fluorescence microscopic analysis; format: functional; in short: as §3
# HepG2 [15] = experiment: Cell cycle arrest in human HepG2 cells assessed as accumulation at G2-phase at 5 uM after 24 hrs by propidium iodide staining based flow cytometry (reference value: 9.61%); format: functional; in short: as §2
# HepG2 [16] = experiment: Induction of apoptosis in human HepG2 cells assessed as necrotic cells at 5 uM after 48 hrs by annexin-V-FITC/propidium iodide staining based flow cytometry (reference value: 1.82%); format: functional
# HepG2 [17] = experiment: Cell cycle arrest in human HepG2 cells assessed as accumulation at G1-phase at 5 uM after 24 hrs by propidium iodide staining based flow cytometry (reference value: 62.3%); format: functional; in short: as §2
# HepG2 [18] = experiment: Cell cycle arrest in human HepG2 cells assessed as accumulation at G1-phase at 0.5 uM after 24 hrs by propidium iodide staining based flow cytometry (reference value: 62.3%); format: functional; in short: as §2
# HepG2 [19] = experiment: Cell cycle arrest in human HepG2 cells assessed as accumulation at G2-phase at 1 uM after 24 hrs by propidium iodide staining based flow cytometry (reference value: 9.61%); format: functional; in short: as §2
# HepG2 [20] = experiment: Induction of apoptosis in human HepG2 cells assessed as necrotic cells at 1 uM after 48 hrs by annexin-V-FITC/propidium iodide staining based flow cytometry (reference value: 1.82%); format: functional
# HepG2 [21] = experiment: Cell cycle arrest in human HepG2 cells assessed as accumulation at S-phase at 5 uM after 24 hrs by propidium iodide staining based flow cytometry (reference value: 25.5%); format: functional; in short: as §2
# HepG2 [22] = experiment: Cell cycle arrest in human HepG2 cells assessed as accumulation at G1-phase at 1 uM after 24 hrs by propidium iodide staining based flow cytometry (reference value: 62.3%); format: functional; in short: as §2
Compound,pIC50 (BV-2),pIC50 (PC-3),viability at 24 h [1],pIC50 (HepG2 [2]),further results
CC.CO[C@H]1/C=C/C=C/C=C/C[C@H](O)[C@H](C)[C@@H](OC(=O)[C@@H](C)NC(=O)CC(C)C)/C(C)=C\CCc2cc(O)cc(c2)NC(=O)C1,5.08,4.92,83.1%,4.69,
O=c1c(O)c(-c2ccc(O)c(O)c2)oc2cc(O)cc(O)c12 [QUERCETIN],5.62,,99.2%,,
COc1cccc2c1C(=O)c1c(O)c3c(c(O)c1C2=O)C[C@@](O)(C(=O)CO)C[C@@H]3O[C@H]1C[C@H](N)[C@H](O)[C@H](C)O1 [DOXORUBICIN],,6.10,,6.15,
CO[C@H]1/C=C/C=C/C=C/C[C@H](OC(=O)[C@@H](C)NC(=O)C(C)C)[C@H](C)[C@@H](O)/C(C)=C\CCc2cc(O)cc(c2)NC(=O)C1,5.54,5.36,85.4%,6.40,
CCC(C)C(=O)N[C@H](C)C(=O)O[C@H]1C/C=C/C=C/C=C/[C@H](OC)CC(=O)Nc2cc(O)cc(c2)CC/C=C(/C)[C@H](O)[C@H]1C (some centres undefined),6.32,5.59,76.3%,6.30,
CO[C@H]1/C=C/C=C/C=C/C[C@H](OC(=O)[C@@H](C)NC(=O)CC(C)C)[C@H](C)[C@@H](O)/C(C)=C\CCc2cc(O)cc(c2)NC(=O)C1,5.96,5.35,92.7%,6.00,
CCCC(=O)N[C@H](C)C(=O)O[C@H]1C/C=C/C=C/C=C/[C@H](OC)CC(=O)Nc2cc(O)cc(c2)CC/C=C(/C)[C@H](O)[C@H]1C,5.77,5.35,96%,5.52,

# Continued by rising pIC50 (BV-2), values first:
pIC50 (BV-2),Compound,pIC50 (PC-3),viability at 24 h [1],pIC50 (HepG2 [2]),further results
6.52,CO[C@H]1/C=C/C=C/C=C/C[C@H](O)[C@H](C)[C@@H](OC(=O)[C@@H](C)NC(=O)C2CCCCC2)/C(C)=C\CCc2cc(O)cc(c2)NC(=O)C1,4.99,93.1%,4.75,
6.74,CO[C@H]1/C=C/C=C/C=C/C[C@H](OC(=O)[C@@H](C)NC(=O)CCC(C)C)[C@H](C)[C@@H](O)/C(C)=C\CCc2cc(O)cc(c2)NC(=O)C1,5.38,82.5%,6.70,
7.05,CO[C@H]1/C=C/C=C/C=C/C[C@H](OC(=O)[C@@H](C)NC(=O)CCCC(C)C)[C@H](C)[C@@H](O)/C(C)=C\CCc2cc(O)cc(c2)NC(=O)C1,5.57,83.8%,7.00,Activity (HepG2 [3]): 5.11%; Activity (HepG2 [4]): 5.67%; Activity (HepG2 [5]): 1.98%; Activity (HepG2 [6]): 24.7%; Activity (HepG2 [7]): Active; Activity (HepG2 [8]): 14.2%; Activity (HepG2 [9]): 34.5%; Activity (HepG2 [10]): 9.53%; Activity (HepG2 [11]): 1.66%; Activity (HepG2 [12]): 17.63%; Activity (HepG2 [13]): 1.25%; Activity (HepG2 [14]): Active; Activity (HepG2 [15]): 12.6%; Activity (HepG2 [16]): 3.66%; Activity (HepG2 [17]): 42.4%; Activity (HepG2 [18]): 59.1%; Activity (HepG2 [19]): 12.4%; Activity (HepG2 [20]): 2.1%; Activity (HepG2 [21]): 38.6%; Activity (HepG2 [22]): 37.1%
7.52,CO[C@H]1/C=C/C=C/C=C/C[C@H](OC(=O)[C@@H](C)NC(=O)C2=CCCCC2)[C@H](C)[C@@H](O)/C(C)=C\CCc2cc(O)cc(c2)NC(=O)C1,6.15,94.3%,6.70,
7.70,CO[C@H]1/C=C/C=C/C=C/C[C@H](OC(=O)[C@@H](C)NC(=O)C2CCCCC2)[C@H](C)[C@@H](O)/C(C)=C\CCc2cc(O)cc(c2)NC(=O)C1 [TRIENOMYCIN A],6.40,95.2%,6.70,
